Among the data in ChEMBL document CHEMBL1156758, “Quantitative analyses of aggregation, autofluorescence, and reactivity artifacts in a screen for inhibitors of a thiol protease” (J Med Chem, 2010) are IC50 values, retold here.

Assay [1] is described as follows: Inhibition of Beta-lactamase AmpC by quantitative high throughput screening.
Assay [2] deals with T1, Cruzipain (Trypanosoma cruzi, UniProt P25779). The assay can be described thus: Inhibition of Trypanosoma cruzi cruzain by quantitative high throughput screening. The method in brief: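 1536-well qHTS in 100 mM acetate pH 5.5 with 5 mM DTT, 4 μL final volume. Two conditions: 0.01% Triton X-100 with 1.5 nM cruzain, or 0.00005% Triton with 3 nM cruzain. Seven compound concentrations from 57.5 μM to 3.7 nM, preincubated 15 min at room temperature. Then 2 μM Z-Phe-Arg-AMC added. Fluorescence (ex 340/em 450) read kinetically over 60 s. Initial-rate data fitted to a four-parameter Hill equation.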
T1 sequence (P25779 whole entry): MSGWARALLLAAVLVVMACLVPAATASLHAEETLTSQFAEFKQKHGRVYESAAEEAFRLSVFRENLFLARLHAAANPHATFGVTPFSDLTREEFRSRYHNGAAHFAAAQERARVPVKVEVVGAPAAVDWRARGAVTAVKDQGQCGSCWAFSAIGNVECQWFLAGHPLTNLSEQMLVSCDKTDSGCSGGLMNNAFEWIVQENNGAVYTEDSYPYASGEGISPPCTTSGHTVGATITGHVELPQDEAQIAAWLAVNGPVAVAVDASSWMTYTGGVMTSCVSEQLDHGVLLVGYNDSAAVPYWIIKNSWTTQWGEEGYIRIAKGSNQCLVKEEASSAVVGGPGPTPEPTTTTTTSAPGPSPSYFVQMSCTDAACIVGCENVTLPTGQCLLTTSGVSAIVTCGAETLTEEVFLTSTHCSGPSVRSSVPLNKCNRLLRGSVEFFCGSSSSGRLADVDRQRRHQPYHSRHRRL

Assay [3] deals with T1, Cruzipain. Nature of the assay: Inhibition of Trypanosoma cruzi cruzain by Flexstation microplate spectrofluorimetry. Put shortly: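 Secondary 96-well assay: 0.4 nM cruzain in 0.1 M sodium acetate pH 5.5, 5 mM DTT, with or without 0.01% Triton X-100. Compound from 200x DMSO stock preincubated with enzyme 15 min. Reaction started with Z-Phe-Arg-AMC at 2.5 μM final (Km 2 μM) and followed for 5 min. Percent inhibition taken from initial rates versus a DMSO control. Each assay run at least twice.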

`O=[N+]([O-])c1ccccc1S(=O)(=O)NC[C@H]1CC[C@H](CNCC2CCc3ccccc3C2)CC1` (some centres not stated): the concentration for half-maximal inhibition (IC50) in assay [1] is 13 µM; in assay [2], over 60 µM; in assay [3], over 120 µM.
Taken in the same sequence, the figures for `CCCCC/C=C\C/C=C\C/C=C\C/C=C\CCCC(=O)Nc1ccc(O)cc1` were 10 µM, over 60 µM and 30 µM.
As for `Cc1cc(NC(=O)c2cc(CC(C)C)on2)no1`, the IC50 in assay [1] was 4 µM; in assay [2] it was over 60 µM; in assay [3] it was 120 µM.
As for `COc1ccc(S(=O)(=O)Nc2nc3ccccc3nc2NCc2ccc3c(c2)OCO3)cc1`, the IC50 in assay [3] came to 12 µM.
Regarding `O=C(Nc1nc(-c2ccc(S(=O)(=O)N3CCCCCC3)cc2)cs1)c1cccs1`, the half-inhibitory concentration (IC50) in assay [1] was 8 µM; in assay [2], over 60 µM; in assay [3], 12 µM.
Taken in the same sequence, the figures for `Oc1cc(-c2ccc(Cl)c(Cl)c2)[nH]n1` were 13 µM, over 60 µM and 12 µM.
Turning to `O=C(CS[n+]1cc(-c2ccc(F)cc2)cs1)NC(=O)NCc1ccco1`, the IC50 was 3 µM in assay [1], over 60 µM in assay [2] and 60 µM in assay [3].
As to `O=C(CSc1nnc(-c2ccccc2)o1)N1CCN(c2ccccc2)CC1`, the IC50 in assay [1] is 13 µM; in assay [2], over 60 µM; in assay [3], 30 µM.
Taken in the same sequence, the figures for `CCn1ccnc1C(O)c1cccc(OC)c1OC` (configuration not stated) were 4 µM, over 60 µM and over 120 µM.
As for `O=C(Nc1ccc(/N=N/c2ccccc2)cc1)c1cccc(Cl)c1`, the midpoint of inhibition in assay [3], the IC50, lay at 12 µM.
For `Cc1ccc(Cl)cc1NC(=O)CCC(=O)Nc1cc(Cl)ccc1C`, in assay [3], 12 µM corresponded to half-maximal inhibition (IC50).
Regarding `C=C(C)CSc1cc(N)c(C#N)c(-c2ccc(C)cc2)c1C#N`, the IC50 in assay [1] was 6 µM; in assay [2], over 60 µM; in assay [3], 12 µM.
For `Cc1ccc(NC(=O)CSC(N)=O)cc1Cl` the same measures were 13 µM, over 60 µM and over 120 µM.
In the case of `CCc1ccc(C(=O)CSC2=C(C#N)C(c3ccco3)C(C(C)=O)=C(C)N2)cc1` (configuration not stated), the IC50 in assay [1] is 13 µM; in assay [2], over 60 µM; in assay [3], 30 µM.
As for `c1ccc(-c2cc3c(NCC4COc5ccccc5O4)ncnc3s2)cc1` (configuration not stated), in assay [3], half-maximal inhibition (IC50) was put at 12 µM.
The same measure, in the same setting: as for `CCN(Cc1ccccc1)c1nc2c(S(=O)(=O)c3ccccc3)nnn2c2ccc(Cl)cc12`, the figure is 12 µM.
Consider `Cc1cccc(NS(=O)(=O)c2ccc(C)c(C(=O)OCC(=O)Nc3cc(C)on3)c2)c1`, for which the IC50 is 10 µM in assay [1], over 60 µM in assay [2] and 30 µM in assay [3].
As to `O=C(Cn1c(=O)oc2ccccc21)Nc1oc(-c2ccccc2)c(-c2ccccc2)c1O`, the half-inhibitory concentration (IC50) is 13 µM in assay [1], over 60 µM in assay [2] and 12 µM in assay [3].
For `O=C(Nc1nc(-c2cccs2)cs1)c1ccc(S(=O)(=O)N2CCCC2)cc1` the same measures were 13 µM, over 60 µM and 12 µM.
Turning to `O=C(COC(=O)c1cccc(Oc2ccccc2)c1)Nc1nnc(-c2ccccc2)o1`, the IC50 was 16 µM in assay [1], over 60 µM in assay [2] and 12 µM in assay [3].
Taken in the same sequence, the figures for `Cn1c(C(C#N)C(=O)c2sc3ccccc3c2Cl)nc2ccccc21` (configuration not stated) were 13 µM, over 60 µM and 12 µM.
With `O=C(COC(=O)c1cc(-c2ccco2)nc2ccccc12)NCc1ccc2c(c1)OCO2`, the IC50 in assay [1] was 13 µM; in assay [2] it was over 60 µM; in assay [3], 30 µM.
For `COC(=O)c1ccc(-c2nc(-c3ccc(Br)o3)no2)cc1`, the IC50 was 4 µM in assay [1], over 60 µM in assay [2] and 30 µM in assay [3].
For `Cc1ccc(C(=O)Nc2nc(-c3cc(Cl)sc3Cl)cs2)cc1`, the midpoint of inhibition in assay [3], the IC50, lay at 12 µM. This lies in the double-digit micromolar range.
In the case of `COc1ccc(C(=O)Nc2nncs2)c(OC)c1`, the values for the IC50 in assay [1], in assay [2] and in assay [3] were 4 µM, over 60 µM and over 120 µM, respectively.
For `O=C(c1ccccc1)c1cn(CC(=O)N2CCCC2)c2ccccc12` the same measures were 4 µM, over 60 µM and 120 µM.
Consider `Cc1cc(=O)oc2cc(OCC#N)ccc12`, for which the IC50 was 4 µM in assay [1], over 60 µM in assay [2] and over 120 µM in assay [3].
As for `Cc1sc(NC(=S)NC(=O)C2CCCCC2)c(C(N)=O)c1C`, the IC50 in assay [3] was 12 µM. In other words, the double-digit micromolar range.
Regarding `Cn1cnnc1SCC(=O)Nc1sc2c(c1C(N)=O)CCC2`, the IC50 in assay [1] is 10 µM; in assay [2], over 60 µM; in assay [3], 120 µM.
For `CCSc1nnc(NC(=O)c2ccc(Br)s2)s1` the same measures were 10 µM, over 60 µM and 12 µM.
For `NC(=O)SCC(=O)Nc1cccc(Cl)c1` the same measures were 8 µM, over 60 µM and over 120 µM.
Regarding `O=C(Nc1nc(-c2cccc(Br)c2)cs1)Oc1ccccc1`, the IC50 in assay [3] was found to be 30 µM.
On to `Cc1ccc(-c2csc(NC(=O)c3ccno3)n2)cc1`, for which the IC50 is 8 µM in assay [1], over 60 µM in assay [2] and over 120 µM in assay [3].
As to `N#Cc1c(-c2ccccc2)cc(-c2ccco2)c(C#N)c1N`, the IC50 is 6 µM in assay [1], over 60 µM in assay [2] and 12 µM in assay [3].
Taken in the same sequence, the figures for `O=C(CSCc1ccc(Cl)cc1)c1ccco1` were 10 µM, over 60 µM and 120 µM.
Taken in the same sequence, the figures for `Cc1cc(NC(=O)Cc2cccs2)no1` were 13 µM, over 60 µM and 30 µM.
Consider `COc1ccc(/C=N/NC(=O)c2ccc(Br)cc2)cc1Cn1cc(Cl)cn1`, for which 12 µM corresponded to half-maximal inhibition in assay [3] (IC50).
Take `C=CCNC(=O)c1cc([N+](=O)[O-])cc2c(=O)[nH]c(Nc3ccc(Cl)c(Cl)c3)nc12`: the IC50 in assay [1] is 2 µM; in assay [2] it was over 60 µM.
Turning to `O=c1c(O)c(-c2ccc(O)c(O)c2)oc2cc(O)ccc12` [FISETIN], the 50% inhibitory concentration (IC50) was 13 µM in assay [1], over 60 µM in assay [2] and 30 µM in assay [3].
Consider `CCCCCCNC(=O)Nc1ccc(S(=O)(=O)Nc2ccc(CCNC[C@H](O)COc3ccc(O)cc3)cc2)cc1` [L-755507], for which the IC50 in assay [2] was over 60 µM; in assay [3], 12 µM.
Consider `O=C(c1ccc(OCCN2CCCCC2)cc1)c1c(-c2ccc(O)cc2)sc2cc(O)ccc12` [RALOXIFENE], for which the values for the IC50 in assay [1] and in assay [2] were 5 µM and over 60 µM, respectively.
